We go through 44 compounds from ChEMBL document CHEMBL1127506, “Novel ligands specific for mitochondrial benzodiazepine receptors: 6-arylpyrrolo[2,1-d][1,5]benzothiazepine derivatives. Synthesis, structure-activity relationships, and molecular modeling studies” (J Med Chem, 1994).

The target of assay [1] is T1, Translocator protein (Rattus norvegicus, UniProt P16257). Nature of the assay: Displacement of [3H]-PK 11195 from peripheral (mitochondrial) benzodiazepine receptor. For orientation: In a radioligand displacement assay an active substance lowers the binding of a labelled ligand.
Assay [2] has as its target T1, Translocator protein. The experiment in a line: Displacement of [3H]-PK 11195 from peripheral (mitochondrial) benzodiazepine receptor (inactive). The gist of the method:
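Male CD rat cortex (about 150 g) homogenized in ice-cold 50 mM PBS, pH 7.4, spun at 50000g for 10 min, and washed three times. 10 mg original wet tissue incubated with 1 nM [3H]PK 11195 and 8–12 drug concentrations (highest 10^-5 M) for 120 min at 4 °C. Nonspecific binding with 1 μM PK 11195. GF/B filtration, scintillation counting, triplicate points, IC50 by nonlinear curve fitting.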

Usually IC50 stands for the concentration that gives 50% inhibition. Read a low IC50 as greater potency in that assay.

Each structure is given as a SMILES string.

T1 sequence (P16257 whole entry, looked up): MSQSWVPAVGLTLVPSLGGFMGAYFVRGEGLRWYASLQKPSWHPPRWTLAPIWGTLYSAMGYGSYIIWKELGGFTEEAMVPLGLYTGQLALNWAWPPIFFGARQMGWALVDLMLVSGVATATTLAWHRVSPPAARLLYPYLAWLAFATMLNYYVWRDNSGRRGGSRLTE

On to `CCC(=O)OC1=C(c2ccc(OC)cc2)Sc2ccccc2-n2cccc21`, for which the IC50 in assay [1] turned out to be 30 nM. For `COc1ccc(C2=C(OC(=O)c3ccncc3)c3cccn3-c3ccccc3S2)cc1`, the IC50 result in assay [2] is on record as “Not Active”.

The compound `CCCC(=O)OC1=C(c2ccc(OC)cc2)[S+]([O-])c2ccccc2-n2cccc21` (centres undefined) returned an IC50 in assay [1] of 270 nM. In other words, the sub-micromolar range. In the case of `CCC(=O)OC1=C(c2ccc(OC)cc2)Sc2ccc(C(F)(F)F)cc2-n2cccc21`, the IC50 in assay [1] is 2950 nM. `COc1ccc(C2=C(OC(C)=O)c3cccn3-c3ccc(Cl)cc3S2)cc1`: the IC50 in assay [1] was 240 nM. On the same count and under the same terms, to `COc1ccc(C2C(=O)c3cccn3-c3ccccc3[S+]2[O-])cc1` (centres undefined) belongs 23000 nM; to `O=C1c2cccn2-c2ccccc2[S+]([O-])C1c1ccccc1` (centres undefined), 14700 nM; to `CC(=O)OC1=C(c2ccccc2)[S+]([O-])c2ccccc2-n2cccc21` (centres undefined), 690 nM. `COc1ccc([C@H]2Sc3ccccc3-n3cccc3[C@H]2OC(C)=O)cc1`: the IC50 entry in assay [2] is reported as “Not Active”. In turn, `COc1ccc(C2=C(OC(C)=O)c3cccn3-c3cc(OC)ccc3S2)cc1` had an IC50 in assay [1] of 1810 nM. Still for that read-out and setting: to `COc1ccc(C2=C(OC(C)=O)c3cccn3-c3cc(C(F)(F)F)ccc3S2)cc1` belongs 4530 nM. The same measure, in the same setting: to `COc1ccc(C2=C(OC(=O)N(C)C)c3cccn3-c3cc(C(F)(F)F)ccc3S2)cc1` belongs 290 nM.

As to `CCCCCC(=O)OC1=C(c2ccccc2)Sc2ccccc2-n2cccc21`, in assay [1], the half-maximal inhibitory concentration (IC50) was 23 nM. On the same count and under the same terms, to `CCC(=O)OC1=C(c2ccccc2)Sc2ccccc2-n2cccc21` belongs 67 nM. With `COc1ccc(C2=C(OC(=O)c3c(OC)cc(OC)cc3OC)c3cccn3-c3cc(Cl)ccc3S2)cc1`, the IC50 entry in assay [2] is “Not Active”. Regarding `COc1ccc(C2=C(OC(C)=O)c3cccn3-c3ccccc3S2(=O)=O)cc1`, in assay [1], the IC50 is 640 nM.

The compound `CN(C)C(=O)OC1=C(c2ccccc2)Sc2ccccc2-n2cccc21` returned an IC50 in assay [1] of 9 nM. Against the preceding compound, the IC50 is about 71-fold lower. The same measure, in the same setting: to `CC(=O)OC1=C(c2ccccc2)Sc2cc(Cl)ccc2-n2cccc21` belongs 230 nM; to `CC(=O)OC1=C(c2ccccc2)Sc2ccc(Cl)cc2-n2cccc21`, 560 nM; to `CCCCC(=O)OC1=C(c2ccccc2)Sc2ccccc2-n2cccc21`, 48 nM. On the same count and under the same terms, with `CCC(=O)OC1=C(c2ccc(OC)cc2)Sc2ccc(Cl)cc2-n2cccc21` the figure was 490 nM.

Take `COc1ccc(C2=C(OC(=O)c3c(OC)cc(OC)cc3OC)c3cccn3-c3ccccc3S2)cc1`: the IC50 result in assay [2] is on record as “Not Active”.

In assay [1], `COc1ccc(C2=C(OC(=O)N(C)C)c3cccn3-c3ccccc3S2)cc1` came in with an IC50 of 9 nM. Same read-out and setting: to `CCCC(=O)OC1=C(c2ccc(OC)cc2)Sc2ccccc2-n2cccc21` belongs 28 nM; to `O=C1CSc2ccccc2-n2cccc21`, more than 14000 nM. Same read-out and setting: with `CC(=O)OC1=C(c2ccccc2)Sc2ccccc2-n2cccc21` the figure was 20 nM; with `COc1ccc(C2=C(OC(C)=O)c3cccn3-c3cc(Cl)ccc3S2)cc1`, 650 nM. `COc1ccc(C2=C(OC(=O)c3c(OC)cc(OC)cc3OC)c3cccn3-c3cc(C(F)(F)F)ccc3S2)cc1`: the IC50 entry in assay [2] is given as “Not Active”. For the compound `CC(=O)OC1=C(c2ccccc2)Sc2c(Cl)cccc2-n2cccc21`, in assay [1], the IC50 was 8 nM. In other words, the single-digit nanomolar range. The same measure, in the same setting: to `COc1ccc(C2Sc3ccc(Cl)cc3-n3cccc3C2=O)cc1` (centres undefined) belongs 1410 nM. For `O=C1c2cccn2-c2ccccc2S(=O)(=O)C1c1ccccc1` (centres undefined), in assay [2], the IC50 entry is given as “Not Active”. Consider `COc1ccc(C2=C(OS(C)(=O)=O)c3cccn3-c3ccccc3S2)cc1`, for which the IC50 in assay [1] was 95 nM. `COc1ccc(C2=C(OC(=O)N(C)C)c3cccn3-c3cc(Cl)ccc3S2)cc1`: the IC50 in assay [1] was 170 nM.

Take `COc1ccc(C2Sc3ccccc3-n3cccc3C2=O)cc1` (centres undefined): in assay [1], the IC50 was found to be 2090 nM. Compared with the last compound, the IC50 is about 12-fold higher. The compound `CCCC(=O)OC1=C(c2ccccc2)Sc2ccccc2-n2cccc21` returned an IC50 in assay [1] of 22 nM.

Take `COc1ccc(C2=C(OC(C)=O)c3cccn3-c3ccccc3S2)cc1`: the IC50 in assay [1] stood at 34 nM. Same read-out and setting: to `O=C1c2cccn2-c2ccccc2SC1c1ccccc1` (centres undefined) belongs 1220 nM; to `COc1ccc(C2Sc3ccc(C(F)(F)F)cc3-n3cccc3C2=O)cc1` (centres undefined), 6210 nM.

For the compound `CC(=O)OC1=C(c2ccccc2)S(=O)(=O)c2ccccc2-n2cccc21`, the IC50 in assay [1] worked out at 1140 nM.

`CCC(=O)OC1=C(c2ccccc2)Sc2ccc(Cl)cc2-n2cccc21` gave an IC50 in assay [1] of 820 nM.

On to `COc1ccc(C2=C(OC(=O)c3cccnc3)c3cccn3-c3ccccc3S2)cc1`, for which the IC50 result in assay [2] is recorded as “Not Active”. `COc1ccc(C2=C(OC(C)=O)c3cccn3-c3cccc(Cl)c3S2)cc1` had an IC50 in assay [1] of 20 nM. The same measure, in the same setting: with `CS(=O)(=O)OC1=C(c2ccccc2)Sc2ccccc2-n2cccc21` the figure was 60 nM; with `COc1ccc(C2=C(OC(C)=O)c3cccn3-c3ccccc3[S+]2[O-])cc1` (centres undefined), 2090 nM.
